Test results: the RNAGym collection of RNA variant scans (doi:10.1126/science.aae0568)
Fewer inactive variants are shown than the library holds.

B1: tRNA (parent)
chain: GUUCCGUUGGCGUAAUGGUAACGCGUCUCCCUCCUAAGGAGAAGACUGCGGGUUCGAGUCCCGUACGGAACG

Variants of: B1
Assay: yeast fitness relative to wild type (ratio to wild type); higher = fitter; tRNA-Arg(CCU), competitive growth, 37 C, YPD
How it was run: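 For this measurement, the tRNA-Arg(CCU) gene was varied by chemical synthesis at a 3% per-site mutation rate across 69 sites, and each variant was placed at the native genomic locus in Saccharomyces cerevisiae. The pooled strains went through a 24-hour competition in YPD at 37°C in six parallel replicates, with amplicons from start and end populations read by 100-nucleotide paired-end sequencing. Darwinian fitness relative to wild type followed from the change in each genotype's frequency. Genotypes needed ≥ 100 starting reads, and estimates < 0.5 were set to 0.5.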

| Variant | yeast fitness |
| --- | --- |
| GUUCCGUUGGCGUAAUGGUAACGCGUCUCCCUCCUAAAGAGAAGACUGCGGGUUCGAGUCGCGUACGCAACG | ≤ 0.5 |
| GUUCCGUUGGCGAAAUGGUAACGCGUCUCCCUGCUAAGGAGAAGACUGCGGGUACGAGACCCGUACGGAACG | ≤ 0.5 |
| GUUCCGUUGGCGUCAUGGUAACGCGUCUUCCUCCUAAGCAGAAGACUGCGGGUCCGAGUCCCGUACGGAACG | 0.678 |
| GUUCCAUUGGCGUAAUGGUAACGAGUCUCCCUCCUAAACAGAAGACUGCGGAUUCGAGUCCCGUACGGAACG | 0.625 |
| GUUCCGGUGCCGUAAUGGUAAGGCGUCUCCCUCCUAAGGAGAAGACUGCGGGUUAGAGUCCCGUACGGAACG | ≤ 0.5 |
| GUUCCGUUGGCGUAAAGGUAACGCGUCUCCUUCCUAAGGAGAAGACUGCGGGUUCGAGUCCCGUACGGAACG | 0.979 |
| GUUCCGUUGGCGUAAUGGUAACGUGUCUCCAUAUUAAGGAGAAGAAUGCGGGUUCGAGUCCCGUACGGAACG | ≤ 0.5 |
| GUUCGGUUCGCGUAAUGAUAACGCCUCUCCCUCCUACGGAGAGGACUGCGGGUUCGAGUCCCGUACGGAACG | ≤ 0.5 |
| GUUGCGUUGGCGUAAUGGAAACGCGUCUCCCUCCUAAGGAGAAGAUUGCGGGUUCGAGUCCCGUACGGAUCG | ≤ 0.5 |
| GUUCCGUUGGCGUUAUGGUACUGCGUCUCCCUGCUAAGGAGAAGACUGCGGGUUCGUGUGCCGUACGCAACG | ≤ 0.5 |
| GUCCCGUUGGCGUAAUGGUAACGCGUGUCCCUCCUAAGGAGAAGACUGAGGGUUCGAGUCCCGUACGGAGCG | 0.593 |
| GUUCUGUUGGCGUAGUGGUAACGCGUCUCCCUCCUAAGGAGAAGAGUGCGGGUUCGAGUCCCGUACGGAACG | 0.892 |
| GUUCCGUUGGCGUAAUGGUAACGCGUCUCCCUCCUAAGGACAAGACUGCGGGUUCAAGUCCCGUGUGGAACG | ≤ 0.5 |
| GUUCCGUUGGCGUAAUGGUAACCCGUCUCCCUCCUAAGGAGAAGACUGUGGGUUCGAGUCCCGUACGGAACG | 0.71 |
| GUUCCGUCGGCGUAAUGGUAACGCGUCUCGCUCCUAAGGAGAAGACUGCGGGUUCGAGUCCCGUACGGCACG | ≤ 0.5 |
| GUUCCGUUGGCGUAAUGGUAACACGUCUCCCUCCUAAGGAGAAGUCUGCGGGUUCGAGUCCCGUACGGAACG | 0.674 |
| GUUCCGUUGGCGUAAUGGUAACGCGGCUCCCUCCUAAGGAGAGGACUGCGGGUUCGAGUCCCGUACGGAACG | 0.895 |
| GUUCCCUUAGCGUAAUGGUAUCGCGUCGCCCUCUUAAGGAGAAGACUGCGGGUUCGAGUCCCAUACGGAACG | ≤ 0.5 |
| GUUCCGUUGGCGUACUCGUAACGCGUCUCCACCCUAAGGAGAACACUGCGGGUUCGAGUCCCGUACGGAACG | ≤ 0.5 |

| Variant | yeast fitness |
| --- | --- |
| GUUUCGUUGGCGUAAUGAUAAUGCGUCUCCCUCCUAAGGCGAAGACUGCGGGUUCGAGUCCCGUACGCAACG | 0.591 |
| GUUCCGUUGGCGUAAUGGUAACGCGUCUCCAUCCUAAGGAGAAGACUGCGGCUUCGGGUCCCGUACGGAACG | ≤ 0.5 |
| GUUCCGUUGGGGUAAUGGUAACGCGUCUCCCUCCUAAGGAGAAGACUGCGGGUUCGAGUCCCGUGCGGAACG | 0.696 |
| GUUCCGUUGGCGUAAUGGUAACGCGUCUCCCUCCUAAGGAGAAGACUACGGGUUUGAGUCCCGUCCGGAACG | 0.627 |
| GUUCUGAUGGCGUAAUGGUAACGCGUCUCCCUACUAAGGAGAAGCCUGCGGGUUCGAGUCCCGUACGGAACG | 0.573 |
| GUUCCGUUGGCGUAAUGGUAACGCGUCUCCCUCCUAAGGAGAAGACUGCGGGUGCGAGUCCCGUACGGAACG | 0.641 |
| GUUCCGUUGGCGUAAUGGUAACGCGUCUCCCUCCUAAGGAGAAGACUGCGGGUACGAGUCCCGCACGGAACG | 0.683 |
| GUUCCGUUGGCGUAAUGGUAACGCGUCUCCCUCCGAAGGAGAAGACUGCGGGUUCGAGUCGCGUACGGAACG | ≤ 0.5 |
| GUUCUGUUGGCGUAAUGGUAACGCGUCUUCCUCCUAAGGAGAAGACUGCGGGUUCGAGUCCCGUACGGAACG | 0.867 |
| GUUCCGUUGGCGUAAUGGUAACGCGUCUCCCUCCUAAGGAGAAGACUGCGGGAUCCAGUACCGUACGGAGCG | 0.58 |
| GUUCCGUUGGUGUAAUGGUAAUGCGUCUCCCUCCUAAGGCGAAGACUGCGGGUUCGAGUCCCGUACGGAACG | 0.558 |
| GUUCGGUUGGCGUGAUGGUAACGCGUCUCCCUCCUAAGGAGAACACUGCGGGUUCGAGUCCUGUAUGGCACG | ≤ 0.5 |
| GCUACGUUGGUGUAAUGGUAACGCGUCUCCCUCCUAAGGAGAAGACUGCGGGUUCGAGUACUGUACGGAACG | ≤ 0.5 |
| GUUCCGUUGGCGUAAUAGUAACGGGUGUCCCUCCUAAGGAGAAGACUGCGGGUUCGAGUCCCGUACGGAACG | 0.57 |
| GUUCCGUUGGCGUAAUGGUGACGCGUCUCCCUCCUAAGGAGAAGACUGCGGGUUCGAGUCCGGUACGGAACG | 0.804 |
| GUUCGGUUGGCGUAAUGGUAACGCGUCUCCCUCCUUAGGAGAAGACUGCGGGUUCGAGUCCCGUACGGAACG | 0.583 |
| GUUCCGUUGGCGUAAUGGUAACGCGUUUGCCUCCUAAGGAGGAGACUGCGGGUUCGAGUCCCGUACGGAACG | ≤ 0.5 |
| GUUCCGUUGGCGUAACGGUAACGCGUUUCCCUCCUAAGGAGGAGACUGCGGGUUCGAGUCCCGUACAGAACG | ≤ 0.5 |
